Results published in ChEMBL document CHEMBL1127310, “Synthesis and anticonvulsant activities of alpha-acetamido-N-benzylacetamide derivatives containing an electron-deficient alpha-heteroaromatic substituent” (1994).

Experiments:
Format in all cases: functional
[1] = species on record: Mus musculus; test: Median neurologically impairing dose was determined in mice using the rotarod test
Method in brief: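 Male Carworth Farms No. 1 mice dosed ip and placed on a 1-in. knurled rod turning at 6 rpm. Neurotoxicity means failure to stay on the rod for 1 min. Four mice per dose in the screen, then normally eight mice per dose for the dose-response, at time of peak effect.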

[2] = tested on: Mus musculus; test: Effective dose required to prevent tonic extension of the hind limbs in mice in the maximal electroshock seizures (MES) test when administered intraperitoneally; conditions: Hindlimb, ip
Method in brief: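 Male Carworth Farms No. 1 mice, drug given ip. Seizures elicited by 60-cycle alternating current, 50 mA, for 0.2 s via corneal electrodes. Protection means no tonic hind-limb extension. Phase I screen at 30, 100 and 300 mg/kg. Dose-response then run at varied doses, normally eight mice per dose, at time of peak effect (0.5 h or 0.25 h).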

[3] = Protective Index was determined using the ratio of TD50/ED50 value
Method in brief: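 PI is TD50/ED50 in ip-dosed mice. TD50 comes from the rotorod or the horizontal screen test. ED50 comes from the MES test. Not determined when there was no MES activity below 100 mg/kg.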

| Structure (SMILES) | TD50 [1] [mg/kg] | ED50 [2] [mg/kg] | PI [3] |
| --- | --- | --- | --- |
| CCC1(c2ccccc2)C(=O)NC(=O)NC1=O [PHENOBARBITAL] | 69 |  |  |
| CC(=O)NC(C(=O)NCc1ccccc1)c1ccccn1 (centres undefined) | < 100 | 10.8 |  |
| CC(=O)NC(C(=O)NCc1ccccc1)c1ccccc1 (centres undefined) | > 40 |  |  |
| CC(=O)NC(C(=O)NCc1ccccc1)c1cccs1 (centres undefined) | < 100 |  |  |
| CC(=O)NC(C(=O)NCc1ccccc1)c1ccsc1 (centres undefined) | < 100 |  |  |
| CC(=O)NC(C(=O)NCc1ccccc1)c1ccc[nH]1 (centres undefined) | < 100 |  |  |
| CC(=O)NC(C(=O)NCc1ccccc1)c1ncco1 (centres undefined) | 38.6 |  | 3.7 |
| CC(=O)NC(C(=O)NCc1ccccc1)c1cnccn1 (centres undefined) | 58.2 | 14.8 | 3.9 |
| CC(=O)NC(C(=O)NCc1ccccc1)c1nccs1 (centres undefined) | 69.1 |  | 5.7 |
| CC(=O)NC(C(=O)NCc1ccccc1)c1ncccn1 (centres undefined) | 56.7 | 8.1 | 7 |
| CC(=O)NC(C(=O)NCc1ccccc1)c1ccco1 (centres undefined) | ~40 |  | > 3.9 |
